In publication PMC11539713 (Malaria Journal, 2024):
Converted amounts (≈) assume the structure as drawn. “And” between values parts separate entries of the source, which are not always exact repeats. Identical values can stand only once. Like-named read-outs stand apart in the source and are kept apart here. Blank lines part the entries; values can stand above or below the molecule they belong to.

What was measured:
[1] = tested on: PfDd2; test: In vitro drug susceptibility, SYBR Green I fluorometric method, PfDd2; assay type: cell-based; conditions: Plasmodium falciparum
Procedure, shortened: (§1)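 Synchronous ring-stage P. falciparum culture at final 0.5% parasitaemia and 2% haematocrit, exposed to test compound. Chloroquine served as positive control and 0.1% DMSO as negative control. Growth was read by SYBR Green I fluorescence. MIC50/MIC90 came from nonlinear regression of log-transformed concentrations, averaged over two independent experiments each run in duplicate.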

[2] = tested on: PfDd2; conditions: cited from earlier work
[3] = tested on: Pf3D7; conditions: cited from earlier work
[4] = tested on: Pf3D7; test: In vitro drug susceptibility, SYBR Green I fluorometric method, Pf3D7; assay type: cell-based; conditions: Plasmodium falciparum
Procedure, shortened: as §1

[5] = tested on: CYP enzymes; test: Enzyme phenotyping with; assay type: in vitro ADME, human; conditions: for Effect of inhibitor on formation of ART-M in HLMs: ART 1 μM, HLMs 1 mg/mL, 1 mM 1-ABT, 1 μM ketoconazole
[6] = cited from earlier work
[7] = tested on: CYP3A; conditions: read-out: Inhibition constant Ki of CYP3A; cited from earlier work
[8] = cited from earlier work; remark: listed apart in the source
[9] = Plasma protein binding by ultrafiltration; assay type: in vitro ADME; conditions: human, pooled human plasma
[10] = assay type: in vivo, human; conditions: for fAUC0-t: area under the free plasma concentration–time curve; for fCmax: maximum free plasma concentration
Procedure, shortened: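 Subjects were six healthy non-smoking men, 20–26 y, BMI 20–25 kg/m2. Each received oral test compound 125 mg plus piperaquine 750 mg per dose over two days. Venous blood was drawn 0–48 h, and plasma was stored at −80 °C. Samples were prepared by acetonitrile precipitation with deuterated internal standard and analysed by LC-HRMS. Non-compartmental analysis used observed Cmax/Tmax, AUC0-t by linear trapezoidal rule, and CL/F = dose/AUC0-t.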

[11] = Enzyme kinetics of ART metabolism in human liver microsomes; assay type: in vitro ADME; conditions: HLMs 0.5 mg/mL; for microsomal CLint: CLint,H, Vmax/Km, 15 min
[12] = read-out: Antiplasmodial activity (literature data)

MIC50 [1]: 0.0938 µM | MIC50 [4]: 0.0106 µM | MIC90 [4]: 0.0163 ± 0.0031 µM
SMILES: CCN(CC)CCCC(C)Nc1ccnc2cc(Cl)ccc12 (stereo not shown) [CQ, Chloroquine diphosphate]
MIC50 (reported data) [2]: 0.062 to 0.1354 µM | MIC50 (reported data) [3]: 0.005 to 0.04 µM

SMILES: Nn1nnc2ccccc21 [1-ABT]
Effect of inhibitor on formation of ART-M in HLMs [5]: completely inhibited | Effect of inhibitor on formation of trace metabolite isomer M1 ([5]; ART in HLMs): inhibited completely

SMILES: Clc1ccc2c(N3CCN(CCCN4CCN(c5ccnc6cc(Cl)ccc56)CC4)CC3)ccnc2c1 [piperaquine]
Plasma protein binding [6]: 97.4% | Ki [7]: 680 nM

Effect of inhibitor on formation of ART-M in HLMs [5]: completely inhibited
SMILES: CC(=O)N1CCN(c2ccc(OCC3COC(Cn4ccnc4)(c4ccc(Cl)cc4Cl)O3)cc2)CC1 (stereo not shown) [ketoconazole]

SMILES: C[C@H]1[C@@H](O)O[C@@H]2O[C@@]3(C)CC[C@H]4[C@H](C)CC[C@@H]1[C@@]24OO3 [dihydroartemisinin]
MIC50 [2]: ~ 1.0 nM

SMILES: C[C@@H]1CC[C@H]2[C@@H](C)C(=O)O[C@@H]3O[C@@]4(C)CC[C@@H]1[C@]32OO4 [ART, Artemisinin]
MIC50 [1]: 0.0204 µM (≈ 5.76 ng/mL) | MIC90 [1]: 0.0384 ± 0.0009 µM (≈ 10.8 ng/mL) | Bioavailability [8]: ~ 30% | Elimination half-life t1/2 [8]: ~ 2 h | IC50 [2, 12]: 10 to 30 nM | IC50 [3, 12]: 10 to 30 nM | fraction unbound at 0.6 μM [9]: 0.251 | fAUC0-t ([10]; Day-1): 155.6 ± 27.6 nmol/L⋅h | fCmax ([10]; Day-1): 51.8 nM and 51.8 ± 18.0 nM | fAUC0-t ([10]; Day-2): 113.0 ± 20.1 nmol/L⋅h | fCmax ([10]; Day-2): 43.1 ± 10.5 nM | CL/F ([10]; male, human, plasma, oral, CL/F, Day-1, dose/AUC0-t): 183 mL/min/kg | Tmax ([10]; male, human, plasma, oral, Tmax, Day-1): 1 h | half-life ([10]; male, human, plasma, oral, t1/2, Day-1): 1.7 h | Cmax ([10]; male, human, plasma, po, Cmax, after the first oral dose, plasma): 207 nM | microsomal CLint ([11]; formation of ART-M): 27.6 µL/min/mg | microsomal CLint ([11]; substrate depletion): 30.3 µL/min/mg | Km at 15 min ([11]; Km, substrate depletion): 23.8 µM | MIC50 [4]: 0.0101 µM (≈ 2.85 ng/mL) | MIC90 [4]: 0.0139 ± 0.0005 µM (≈ 3.92 ng/mL)
